# Calb FLC: C. albicans growth inhibition with fluconazole, primary screen, CaCi-2 strain, Alamar Blue fluorescence | C. albicans CaCi-2 (fluconazole-resistant clinical isolate) + fluconazole, 48 h | growth inhibition, % (concentration not given with the values) | 0.57% of 300,000 active;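 active means growth inhibition above about 58% in most replicates, limit read from the data, passing the limit was not always enough; inconclusive means exactly half the replicates above a set limit; inactive means most replicates below a set limit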;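 further: all wells also contain fluconazole at 8 µg/ml as a sub-toxic cotreatment; 0% = median of DMSO wells and 100% = median of geldanamycin control wells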
# Beta apoptosis: inhibitors of cytokine-induced beta cell apoptosis, primary screen, luminescence. INS-1E cytokine-induced death, ATP luminescence, 48 h; percent of positive-control rescue, neutral wells zero. protection from apoptosis, % (test concentration not listed). 0.8% of 300,000 active;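 active means Every replicate reaches about 75%, or at least half do and their mean reaches it too, limit read from the data; inconclusive means At least half of replicates reach the limit but their mean does not; inactive means Under half of replicates reach the limit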;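 further: 0% = cytokine-treated negative control wells and 100% = positive control rescue; higher means more ATP so stronger rescue from cytokine killing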
# NALP3 yeast inh: NALP3 inflammasome inhibitors in reconstituted yeast, primary screen, luminescence, uHTS; 0.39% of 330,000 active; AID 2825, 2010; Yeast reconstituted NLRP3/ASC/caspase-1, beta-gal luminescence, 24 h; inhibition, % at 10 µM;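 active means inhibition of 50% or more; inactive means inhibition below 50%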;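 further: plate controls were induced DMSO wells for no effect and uninduced yeast grown without galactose for full effect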
# T cruzi repl: inhibitors of intracellular T. cruzi growth, primary screen, luminescence, NIH3T3 host cells | T. cruzi beta-gal in NIH3T3, 90 h | inhibition, % (concentration not given with the values) | 1.4% of 300,000 active | AID 1885, 2009;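 active means mean inhibition across valid replicates above about 55%, limit read from the data; inconclusive means mean below that limit but half or more replicates reach it; inactive means mean below it, under half of replicates reach it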;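 further: signal also drops with host cell toxicity which is not excluded here; 0% = plate median of DMSO wells and 100% = zero luminescence signal; higher percent means less beta-gal luminescence so fewer parasites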
#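 Assay system: NIH/3T3 fibroblasts plus reporter T. cruzi. Amount: NIH/3T3 cells, 5,000 per well. Buffer or medium: DMEM, 2% fetal bovine serum. Doses: compound pinned at 50 nL/well, DMSO. Schedule: ≥90 h infection period, 3 h prior cell attachment. Signal: luminescent β-galactosidase signal after 60 min lysis. Read-out: parasite load inhibition, %.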
# Mdm2 MdmX PPI: inhibitors of human Mdm2-MdmX association, primary screen, cell-based, luminescence, split luciferase, SaOS-2, uHTS; Protein Mdm4 (Homo sapiens) + E3 ubiquitin-protein ligase Mdm2 (Homo sapiens), …; SaOS-2 split-luciferase Mdm2/MdmX complementation; inhibition, % at 8 µM; 3% of 330,000 active; AID 485346, 2010;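 active means inhibition of at least 50% at 8 µM in the primary screen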
# Target sequence (O15151 whole entry, looked up): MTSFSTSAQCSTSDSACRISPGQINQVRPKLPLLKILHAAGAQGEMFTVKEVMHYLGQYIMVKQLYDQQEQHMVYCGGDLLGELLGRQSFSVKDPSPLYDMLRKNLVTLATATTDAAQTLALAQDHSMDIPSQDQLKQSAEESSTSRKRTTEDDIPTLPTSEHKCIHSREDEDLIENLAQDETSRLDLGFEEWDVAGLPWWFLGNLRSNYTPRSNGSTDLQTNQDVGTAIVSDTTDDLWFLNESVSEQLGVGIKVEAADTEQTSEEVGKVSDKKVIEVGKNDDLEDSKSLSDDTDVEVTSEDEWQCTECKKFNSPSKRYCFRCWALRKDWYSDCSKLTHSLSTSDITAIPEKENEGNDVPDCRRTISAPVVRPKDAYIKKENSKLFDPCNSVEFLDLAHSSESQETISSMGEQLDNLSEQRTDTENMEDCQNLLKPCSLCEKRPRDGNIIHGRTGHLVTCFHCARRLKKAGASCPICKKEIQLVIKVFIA
# Target sequence (Q00987 whole entry, looked up): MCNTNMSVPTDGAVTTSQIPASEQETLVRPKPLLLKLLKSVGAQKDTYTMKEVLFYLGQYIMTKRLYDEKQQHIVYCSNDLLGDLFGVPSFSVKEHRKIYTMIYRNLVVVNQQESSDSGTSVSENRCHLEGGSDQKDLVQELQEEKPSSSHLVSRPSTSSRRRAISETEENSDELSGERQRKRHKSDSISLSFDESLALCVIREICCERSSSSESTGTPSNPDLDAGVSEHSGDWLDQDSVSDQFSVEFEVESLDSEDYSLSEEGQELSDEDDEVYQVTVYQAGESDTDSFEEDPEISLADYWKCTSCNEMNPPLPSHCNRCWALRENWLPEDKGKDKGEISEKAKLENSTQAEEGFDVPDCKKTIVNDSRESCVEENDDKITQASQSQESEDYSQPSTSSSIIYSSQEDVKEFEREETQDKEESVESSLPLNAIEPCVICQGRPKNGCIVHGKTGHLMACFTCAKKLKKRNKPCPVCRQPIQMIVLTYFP
# CSC inhib: cancer stem cell viability inhibitors, primary screen, luminescence; cancer stem cell-like cells viability; inhibition, % at 7.5 µM; 1.1% of 300,000 active; in the data active means inhibition above about 75%; inconclusive means no clear call, values can overlap the other calls; tested in HMLE shEcad cells
# * marks the source's active call; other numbers are inactive results; ? = inconclusive; / = not tested or not shown. Rows were chosen to be rich in hits. Some 5.3% of all compounds tested hit in one or more screens of this group.
SMILES,Calb FLC,Beta apoptosis,NALP3 yeast inh,T cruzi repl,Mdm2 MdmX PPI,CSC inhib
O=C(NNS(=O)(=O)c1ccccc1F)c1sccc1-n1cccc1,-2,-9,14,2,14,-14
CCOC(=O)/C(=N\Nc1ccc(OC)cc1)c1csc(Nc2ccccc2)n1,-15,6,29,81*,46,104*
CC1(C)Cc2c(c(=S)nc(-c3ccccc3)n2Cc2cccnc2)CO1,3,1,23,/,-17,-11
CCCc1nnc(NC(=S)Nc2ccccc2)s1,77*,7,6,36,-31,-13
CC(C)CCOC(=O)C1C(c2ccccc2)C(C(=O)O)C1c1ccccc1 (configuration not stated),93*,-1,5,-8,21,3
COc1ccc(NCc2ccc(OC)c(Cn3ccnc3)c2)c(OC)c1,2,8,30,56*,-7,0
CCN=c1scc(C)n1/N=C/c1ccc(O)c(O)c1O,88*,-4,15,-2,8,9
Cc1[nH]n(C(N)=S)c(=O)c1N=Nc1cccc(C(F)(F)F)c1,-1,28,13,-13,-42,13
Cc1ccsc1C(=O)OCC(=O)Nc1sccc1C(N)=O,96*,/,-2,-5,-11,0
COc1cccc(N(C(=O)Cn2nnc(-c3ccc(C)cc3)n2)C(C(=O)NC(C)(C)C)c2c[nH]c3ccccc23)c1 (configuration not stated),45,8,3,35,24,-5
COc1ccccc1/C=C/c1nc2ccccc2c(=O)o1,2,1,/,5,/,-13
C[C@H](CO)N1C[C@H](C)[C@@H](CN(C)S(=O)(=O)c2ccccc2)Oc2ccc(NS(=O)(=O)c3ccc(F)cc3)cc2C1=O,/,-8,19,/,0,-9
O=C1c2cc(Br)ccc2N(Cc2ccc(Br)cc2)S(=O)(=O)C1c1cc(Cl)c(Cl)cc1[N+](=O)[O-] (configuration not stated),/,9,21,/,31,108*
O=C(COC(=O)CCc1nc2ccccc2s1)Nc1ccc(Cl)cn1,6,5,10,-5,-3,-9
Cc1cccc(NC(=O)c2cccc(N3C(=O)C4C5C=CC(C6CC56)C4C3=O)c2)c1 (configuration not stated),3,/,6,19,-14,-15
CN(C)CCCN(C(=O)c1ccc2c(c1)OCCO2)c1nc2ccc(Cl)cc2s1,-1,-11,30,42,44,0
Cc1ccccc1C(=O)Nc1cccc(NC(=O)c2ccc(F)cc2)c1,14,3,5,-14,15,10
CCOc1ccc(N(CC(=O)NCCC2=CCCCC2)S(=O)(=O)c2ccccc2)cc1,-18,1,4,62*,9,-11
Cc1ccc(NS(=O)(=O)c2sc3ccc(Cl)cc3c2C)cc1,-10,-5,9,-30,17,98*
Cc1cccc2cc(CN(Cc3cccnc3)C(=O)c3ccccc3F)c(Cl)nc12,6,-2,10,61*,-19,-5
CCOc1cccc(C(=O)Nc2cccc(NC(=O)c3ccco3)c2)c1,-11,4,1,-3,35,-5
CCOC(=O)c1cnc(SC)nc1Nc1cccc2ccccc12,2,/,18,-5,21,27
Cc1c(NC(=O)C(C)OC(=O)c2cccs2)c(=O)n(-c2ccccc2)n1C (configuration not stated),-12,-7,7,4,17,7
Cc1ccc(NC(=O)C2CC(=O)N(c3ccc4c(c3)OCCO4)C2)nc1 (configuration not stated),9,-5,33,4,22,-8
CCCCOc1ccc(/C=C/C2=CC(C)(C)NC(=S)N2)cc1OCC,9,6,2,70*,29,/
SMILES,Calb FLC,Beta apoptosis,NALP3 yeast inh,T cruzi repl,Mdm2 MdmX PPI,CSC inhib
CC(=O)c1ccc(Oc2ccc(C(C)=O)cc2)cc1,-3,/,25,-12,-7,1
O=C1c2c(Br)c(Br)c(Br)c(Br)c2C(=O)N1c1ccccn1,2,-11,34,-46,33,84*
CC(=O)c1c(C)n(-c2ccccc2)c2ccc(O)cc12,15,-7,19,-4,40,3
CCN(CC)CCN(C(=O)c1ccc(S(=O)(=O)N(C)C2CCCCC2)cc1)c1nc2c(C)cccc2s1,-3,12,18,33,24,14
CCN(CC(=O)Nc1ccc(OC)cc1)C(=O)CSCC(=O)Nc1cc(C)on1,/,-4,3,/,-4,0
Cc1cc(N2CCN(C)CC2)nc2ccc(NC(=S)NCCC(C)C)cc12,-14,0,9,57*,39,83*
Cn1c(CNS(=O)(=O)c2ccc(Br)cc2)n[nH]c1=S,-3,-4,8,-21,-15,-8
O=C(Cc1ccccc1)N/N=C/c1ccc([N+](=O)[O-])s1,1,88*,21,46,15,9
O=C(NCCc1ccccc1)[C@@H]1CC=C[C@@H]2CCN(Cc3ccc(Cl)c(Cl)c3)C(=O)[C@@H]21,-2,99*,5,10,46,21
CC(C)SCCCOc1ccc(C(C)(C)C)cc1,-3,5,5,9,12,7
Oc1cccc2ccc(/C=C/c3ccccc3Br)nc12,?,39,34,44,-12,97*
COc1cccc(CN2CCN(Cc3c(C)nn(C(C)C)c3C)CC2CCO)c1 (configuration not stated),12,-4,-9,71*,-1,-1
Cc1cc(S(=O)(=O)NCc2ccncc2)c(C)cc1Br,7,75*,18,-13,24,-3
COc1ccc(-c2ncc(CN3CCN(CCC(C)C)C(CCO)C3)cn2)cc1 (configuration not stated),-5,1,12,61*,-3,-4
CSCCOC(=O)C1=C(C)NC(=O)NC1c1ccc2c(c1)OCO2 (configuration not stated),5,-3,6,-14,8,-3
Cc1cc[n+](C2=C([O-])c3ccccc3C(=O)/C2=N\S(=O)(=O)c2cccs2)cc1C,55,-6,15,57*,37,-12
O=C(NCCc1c[nH]c2ccccc12)C(=O)Nc1ccccc1,0,-3,28,-32,-12,81*
O=C(NCCN1CCCC1)c1ccc(Cl)cc1,-2,1,18,-8,9,-2
CC1(C)C=Cc2c(ccc3c2OC[C@H](c2ccc(O)cc2O)C3)O1,/,2,14,/,-47,114*
O=C(CCc1nc2ccccc2c(=O)[nH]1)N1CCN(C/C=C/c2ccccc2)CC1,-8,11,13,82*,6,4

# Bioassay records from PubChem BioAssay.
